# Compound activity as filed in PubChem.
# A selection: hits, their analogues and other compounds. The true share with any hit is near 3.3%.
# sPLA2-III inh: human group III sPLA2 inhibitors, primary screen, biochemical, QFRET, BODIPY PC-A2 liposome substrate | Group 3 secretory phospholipase A2 (Homo sapiens), Q9NZ20 | QFRET BODIPY PC-A2 liposome hydrolysis, fluorescence | inhibition, % at 12.2 µM | actives 0.56% (n = 370,000);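 active means inhibition above mean plus 3 SD of compounds lying within the high and low control bounds, cut at about 19% in these data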;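 further: 0% = median of test compound wells and 100% = no enzyme DMSO wells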
# Target sequence (Q9NZ20 whole entry, looked up): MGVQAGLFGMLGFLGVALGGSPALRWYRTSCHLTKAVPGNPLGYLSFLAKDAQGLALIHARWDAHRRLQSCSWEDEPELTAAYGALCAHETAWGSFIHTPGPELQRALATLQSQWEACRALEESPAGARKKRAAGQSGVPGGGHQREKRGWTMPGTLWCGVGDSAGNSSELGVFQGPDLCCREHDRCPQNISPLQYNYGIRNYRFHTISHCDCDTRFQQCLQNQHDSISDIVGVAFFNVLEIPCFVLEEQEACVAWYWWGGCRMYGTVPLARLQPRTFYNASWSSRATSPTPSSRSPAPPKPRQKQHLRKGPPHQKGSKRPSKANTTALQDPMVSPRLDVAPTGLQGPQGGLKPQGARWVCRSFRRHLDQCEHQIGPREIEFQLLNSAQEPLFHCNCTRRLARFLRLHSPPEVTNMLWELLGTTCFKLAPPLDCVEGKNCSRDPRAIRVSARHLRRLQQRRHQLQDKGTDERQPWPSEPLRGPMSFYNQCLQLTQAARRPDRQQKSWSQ
# Arr AP2 block: inhibitors of beta-arrestin/AP2 binding, primary screen, biochemical, GPCR trafficking, flow cytometry; beta-arrestin 1 C-terminal peptide binding to AP2 beta2-adaptin appendage (human); FITC-arrestin peptide / GST-AP2 beads; AP2 beta2 appendage carries R879A mutation; inhibition, % at 10 µM; actives 0.31% (n = 340,000); AID 504490, 2011;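 active means inhibition above a set limit, near 3 SD of compounds lacking own fluorescence, cut at about 54% in these data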;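 further: plate controls were DMSO wells for no effect and 5 µM unlabelled arrestin peptide for full effect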
#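 Measured by: flow cytometry, FL1 (488/535 nm); Material: AP2 appendage R879A on GSH beads; Evaluation: percent response; Timing: pre-incubation 12 min, peptide binding 1 h, room temperature; Also added: 50 nM FITC-arrestin peptide; Medium: PBS with 0.05% Tween 20 and 0.1% BSA.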
# CendR NRP1 mod: modulators of CendR peptide binding to NRP-1, primary screen, biochemical, fluorescence polarization, uHTS; FAM-RPARPAR peptide binding to NRP-1; inhibition, % at 25 µM; actives 0.85% (n = 360,000); Neuropilin-1 (Homo sapiens), O14786;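 active means inhibition or corrected inhibition above about 18%, plus a signal ratio from 0.5 to 1.5, limit read from the data, passing the limit was not always enough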
# Hep lipid drop: inhibitors of hepatocyte lipid droplet formation, primary screen, imaging, high-throughput imaging, BODIPY stain; actives 0.4% (n = 240,000); inhibition, % at 6.5 µM; AML12 mouse hepatocytes, oleate lipid droplets;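 active means lipid droplet intensity inhibited by at least 50%, with more than 500 cells counted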
#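 Technique: fluorescence imaging, 20x objective, two fields per well / Assay system: AML12 hepatocytes (mouse) / Measure: % inhibition of lipid droplet signal / Doses: 6.5 µM single-point dosing / Incubation: overnight exposure / Reagent: 100 µM oleic acid challenge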
# m5-HT2A agonist: mouse Htr2a agonists via beta-arrestin recruitment, primary screen, cell-based, luminescence | CHO-K1 mHTR2A beta-arrestin complementation; percent of 30 µM serotonin response | activation, % at 7.6 µM | actives 0.66% (n = 360,000) | AID 624169, 2012;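 active means activation above a run cutoff, the mean activation of all tested compounds plus 3 SD, cut at about 14% in these data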;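 further: 0% = plate median of compound wells and 100% = 30 µM serotonin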
# M18AAP inhibitor: PfM18AAP inhibitors, malaria aminopeptidase, primary screen, biochemical, QFRET, recombinant enzyme | M18 aspartyl aminopeptidase (Plasmodium falciparum 3D7) | H-Glu-NHMec fluorogenic cleavage | inhibition, % at 7.35 µM | actives 1.2% (n = 290,000);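 active means inhibition above the campaign mean inhibition over all tested compounds plus 3 SD, cut at about 28% in these data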;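 further: 0% = plate median of test compound wells and 100% = 2 mM ZnCl2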
# sPLA2 confirm: human group III sPLA2 inhibitors, confirmation, biochemical, QFRET, triplicate; shares compounds with sPLA2-III inh; recombinant hGIII-sPLA2, BODIPY PC-A2 QFRET fluorescence; inhibition, % at 12.2 µM; actives 34% (n = 2,000); AID 743280, 2014;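 active means mean inhibition across triplicates above the hit cutoff set in the earlier primary screen, cut at about 19% in these data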;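 further: 0% = enzyme with DMSO and 100% = DMSO wells lacking enzyme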
# 535nm interf: 535nm fluorescence optical interference, confirmation, artefact control for HGIII-sPLA2 inhibitor project, biochemical, QFRET. shares compounds with sPLA2-III inh. inhibition, % at 12.2 µM. AID 743282, 2014. actives 8.5% (n = 2,000). BODIPY FL product fluorescence interference;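 active means average inhibition above the solvent-only control mean plus 3 SD, cut at about 6% in these data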;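 further: 0% = DMSO with substrate plus product and 100% = DMSO with substrate alone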
# BODIPY interf DR: 535nm fluorescence optical interference, dose response, artefact control for HGIII-sPLA2 inhibitor project, biochemical, QFRET | shares compounds with sPLA2-III inh | BODIPY FL product fluorescence interference, cell-free | IC50, µM | 240 tested, under 10 active;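 active means IC50 at or below 10 µM; inactive means IC50 above 10 µM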
# * = called active by the depositor; nt = no result given.
SMILES,sPLA2-III inh,Arr AP2 block,CendR NRP1 mod,Hep lipid drop,m5-HT2A agonist,M18AAP inhibitor,sPLA2 confirm,535nm interf,others
CCCCNC(=S)NNC(=O)c1nn(C)cc1Cl,23*,-9,2,0,-4,9,27*,-1,
Cc1ccccc1C(=O)NC(=S)Nc1ccccc1N1CCCC1,20*,-4,5,-40,-3,-8,27*,-7,
C[C@H]1COc2cccc(F)c2S(=O)(=O)N1C,3,nt,nt,nt,nt,nt,nt,nt,
COc1ccc2c(c1)c[n+](C)c1c3cc(OC)c(OC)cc3ccc21,27*,nt,-5,nt,2,nt,36*,-26,BODIPY interf DR=>122
Cc1ccc(C)c(NC(=O)NNS(=O)(=O)c2ccc(C)c(C)c2)c1,-1,3,-6,27,-8,0,nt,nt,
COc1cc(OC)cc(-c2nn[nH]n2)c1,20*,1,8,-1,4,1,-2,0,
C/C(=N\NC(=O)c1ccc(N(C)C)cc1)c1ccc(C)c(C)c1,31*,25,-19,-16,-2,-39,6,-2,
C[C@@H]1C[C@H](O)CCCCCC(=O)Cc2cc(O)cc(O)c2C(=O)O1,8,nt,nt,nt,nt,nt,nt,nt,
CC(=O)Cn1c(N2CCC(Cc3ccccc3)CC2)nc2c1c(=O)[nH]c(=O)n2C,-2,3,3,nt,2,-1,nt,nt,
CCCCC(=O)NC(c1ccc(N(C)C)cc1)c1ccc2cccnc2c1O (configuration not stated),38*,11,5,-50,-2,12,26*,-7,
CCC[C@H]1[C@@H](OC(=O)NCc2cccc(Cl)c2)CC[C@@]23CCCN2C(=O)CCC[C@@H]13,-11,nt,nt,nt,nt,nt,nt,nt,
CN(C)c1ccc(NC(=O)Nc2nc(C(N)C3CCCCC3)cs2)cc1 (configuration not stated),20*,nt,-5,nt,-1,nt,23*,-7,
Oc1ccc(-c2nc3cnccn3c2Nc2ccc3c(c2)OCCO3)cc1,-7,2,9,nt,7,11,nt,nt,
CCC(Sc1nc2n[nH]c(C)c2c(=N)n1-c1ccc(C)c(Cl)c1)C(=O)N1CCOCC1 (configuration not stated),nt,-9,-1,11,0,-6,nt,nt,
CCOC(=O)c1cc(N)cc([N+](=O)[O-])c1,23*,8,1,4,2,-6,3,-4,
O=C(/C=C/c1ccc2c(c1)OCO2)NCc1ccco1,20*,4,21,-13,9,6,-2,-6,
O=C(Nc1c(-c2ccc(Cl)cc2)[nH][nH]c1=O)c1ccccc1Cl,-5,nt,3,nt,2,nt,nt,nt,
